Sampled rows, rich in hits. Any-hit rate of the full collection: about 2.6%.
Vif inh: HIV Vif inhibition; HEK293T cells, Vif self-association by quenched fluorescence, imaging, 24 h; inhibition, % at 7.49 µM; 340,000 compounds, 0.35% hits; in the data active = inhibition above about 50%, passing the limit was not always enough; inconclusive = no clear call, values can overlap the other calls; inactive = below about 31%
esBAF inh: SWI/SNF esBAF complex inhibition; mouse ES cells, Bmi1-luciferase knock-in reporter, 24 h; 100% = twice the neutral-well signal; reporter increase, % at 12.5 µM; 350,000 compounds, 2% hits; in the data active = activation above about 40%; inconclusive = no clear call, values can overlap the other calls;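 also: 0% = median of the plate's neutral control wells and 100% = double that signal; a rise in the Bmi1 reporter signal indicates esBAF inhibition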
MITF act: activators of MITF-driven TRPM1 promoter activity in SK-MEL-5 cells; AID 588334; activation, % at 12.5 µM; SK-MEL-5 TRPM1-promoter luciferase, 24 h; % of positive control, neutral wells = 0; 300,000 compounds, 0.75% hits;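 active = mean activation of at least 80% with every replicate also reaching 80%; inconclusive = mean reaches 80% but some replicate falls short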;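 also: 0% = neutral control wells and 100% = parthenolide positive control wells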
XiGFP reactiv: X-chromosome reactivation activator | XiGFP mouse fibroblasts, % GFP-positive cells imaging, 3 d; cells co-treated with 5-aza-dC sensitizer; scaled so ellipticine positive control = 100% | activation, % at 7.58 µM | 360,000 compounds, 0.055% hits | AID 743238;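 active = mean normalized replicate activation at least 10% and every replicate at or above 10%; inconclusive = only one of the two criteria met; inactive = mean below 10% and not all replicates reach 10%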;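 also: 0% = median of on-plate neutral control wells and 100% = ellipticine 6 µM median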
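assay system = SV40-immortalized XiGFP fibroblast cells, line 68-5-11 | buffer or medium = DMEM plus 5-aza-dC sensitizer | doses = single-point pinned compound dosing | times = 3-day compound exposure, then 15 min fixation at room temperature | benchmarks = positive control ellipticine, 6 µM final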
Wnt bcat act: Wnt/beta-catenin pathway activation; activation, % at 9.35 µM; 300,000 compounds, 1.2% hits; Wnt/beta-catenin reporter cell assay, activator, plate reader; in the data active = activation above about 30%, passing the limit was not always enough; inconclusive = no clear call, values can overlap the other calls;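 also: 0% = neutral control wells and 100% = positive control wells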
* marks the source's active call; other numbers are inactive results; ? = inconclusive; · = no result given.

SMILES	Vif inh	esBAF inh	MITF act	XiGFP reactiv	Wnt bcat act
CCCc1ccc2oc(C(=O)N(C)Cc3ccn[nH]3)c(C)c2c1	-2	75*	44	0	7
COc1ccc(NC(=O)/C=C/c2cccc(F)c2)cn1	1	·	31	0	36*
CCC(=O)N1CCCCN2[C@@H](CO)[C@H](c3ccc(C#Cc4ccccc4)cc3)[C@@H]2C1	·	·	·	0	·
C[C@H]1CN([C@@H](C)CO)C(=O)Cc2cc(NC(=O)Cn3cnnn3)ccc2O[C@H]1CN(C)Cc1ccc(C(=O)Nc2ccccc2N)cc1	·	·	·	0	·
COc1ccc(NC(=O)c2cc3ccccc3o2)cn1	-4	68*	104*	0	43*
CC(C)C#Cc1cnc2c(c1)C(=O)N([C@@H](C)CO)C[C@H](C)[C@H](CN(C)C(=O)Nc1ccc(F)cc1)O2	·	-4	·	0	·
O=C(Nc1ccc2c(c1)[C@H]1C[C@H](CC(=O)N3CCc4ccccc4C3)O[C@@H](CO)[C@H]1O2)NC1CCCC1	·	7	·	0	·
O=C(Oc1ccccc1/C=C\C(=O)c1cc2ccccc2o1)c1ccccc1	9	·	12	0	53*
C[C@@H]1CN([C@@H](C)CO)C(=O)CCCn2nncc2CO[C@@H]1CN(C)C(=O)Nc1cccc(F)c1	·	4	·	0	·
O=c1c2ccccc2nnn1COc1cccc(Cl)c1	-8	59*	44	0	7
O=C(O)CC1=C(Nc2ccccc2)C(=O)N(c2ccccc2)C1c1ccc(F)cc1 (stereo not drawn)	-8	79*	70	0	-1
CCOC(=O)c1cnc(-c2ccccc2)nc1N	·	24	40	·	-1
O=C1c2ccccc2S(=O)(=O)N1CC1CC(c2ccc(Cl)cc2)=NO1 (stereo not drawn)	-4	·	32	0	46*
Cc1cccc(N2CCN(C(=O)CNC(=O)C3CCCCC3)CC2)c1C	-7	?	22	0	3
COc1ccc(Br)cc1C(=O)Nc1ccc(N2CCCC2)cc1	143*	10	·	0	-7
O=C(CC1CC1)Nc1ccc2c(c1)[C@@H]1C[C@H](CC(=O)N3CCc4ccccc4C3)O[C@@H](CO)[C@@H]1O2	·	10	·	0	·
CC(=O)Oc1ccc2c(=O)c(-c3ccccc3)coc2c1	3	·	63	?	41*
O=C1CCC(C(=O)N2CCCCO2)CN1CCc1ccccc1 (stereo not drawn)	-9	51*	66	0	28
Cc1ccc2nc(SCn3nnc4ccccc4c3=O)[nH]c2c1	-11	·	34	0	-1
O=C(NCCc1ccc(O)cc1)c1ccc(Cl)cc1	2	?	98*	·	·
Cc1noc(C)c1NC(=O)N(C)C[C@@H]1Oc2ccc(NS(=O)(=O)c3c(C)noc3C)cc2CC(=O)N([C@H](C)CO)C[C@@H]1C	·	-7	·	0	·
COc1ccc(S(=O)(=O)N(C)C[C@H]2Oc3c(NS(=O)(=O)c4ccc(C)cc4)cccc3C(=O)N([C@H](C)CO)C[C@@H]2C)cc1	·	·	·	-1	·
C[C@H]1CN([C@@H](C)CO)C(=O)c2cc(C3=CCCC3)cnc2O[C@H]1CN(C)Cc1ccc(C(=O)O)cc1	·	4	·	0	·
O=C(NC1CCCC1)[C@@H]1[C@@H](CO)[C@@H]2Cn3c(cccc3=O)[C@H]1N2Cc1cc(F)ccc1F	·	0	·	1	·
C[C@@H]1CN(C)C(=O)Cc2ccccc2O[C@@H]1CN(C)C	·	·	·	0	·
SMILES	Vif inh	esBAF inh	MITF act	XiGFP reactiv	Wnt bcat act
COc1cccc(-c2cccc(-c3nc(C(=O)NCc4ccc(Oc5ccccc5)cc4)cc4c3[C@@H](CCO)N(S(=O)C(C)(C)C)C4)c2)c1 (stereo partly drawn)	·	·	·	0	·
Cc1noc(C)c1NC(=O)N(C)C[C@@H]1OCCCC[C@H](C)Oc2ccc(NS(=O)(=O)c3ccc(Cl)cc3)cc2C(=O)N([C@@H](C)CO)C[C@@H]1C	·	-5	·	0	·
Fc1ccc(Nc2nc(-c3ccncc3)cs2)cc1	-1	·	84*	0	28
COc1cccc(/C=C2/SC(=O)N(C)C2=O)c1OCc1ccc(C(=O)O)cc1	5	·	15	0	-1
CCOc1ccc(C(=O)/C=C/c2ccc(SC)cc2)cc1	-11	3	8	·	0
CCc1nnc(NC(=O)c2sc3nc4cc(C)ccc4cc3c2N)s1	170*	49*	·	·	·
C[C@@H]1CN([C@@H](C)CO)C(=O)c2cccc(NC(=O)Nc3ccc(C(F)(F)F)cc3)c2O[C@@H]1CN(C)Cc1ccncc1	·	-4	·	0	·
Cc1ccc(NC(=O)c2ccc3ccccc3n2)cc1S(=O)(=O)N(C)C	-8	83*	119*	0	43*
COc1ccc(Cc2nc(-c3ccccn3)no2)cc1	0	·	29	·	30
Cc1nc2nc(N)nc(OCc3ccccc3)c2nc1C	-3	·	·	0	50*
CN(C)c1ccc(/C=C/C(=O)c2ccccc2)cc1[N+](=O)[O-]	15	62*	33	0	34*
COc1ccc2oc(C(=O)N3CCN(S(=O)(=O)c4c(C)c(C)cc(C)c4C)CC3)c(C)c2c1	5	51*	·	0	-3
COCC(=O)N1CC2(C1)CN(C(=O)c1ccccn1)[C@H](CO)c1c2c2ccc(OC)cc2n1C	·	·	·	1	·
Cc1ccc(C(=O)NCCc2c[nH]c3ccccc23)s1	-5	56*	·	1	30
CN(C)S(=O)(=O)c1ccc(NC(=O)COC(=O)C2COc3ccccc3O2)cc1 (stereo not drawn)	67*	-6	-7	0	-4
COc1ccccc1N1C(=O)CCC1(C#N)c1ccccc1 (stereo not drawn)	69*	-5	·	·	1
Cc1nc2c3cnn(-c4ccc(C)c(C)c4)c3ncn2n1	6	·	87*	·	·
COCCSc1nnc(NS(=O)(=O)c2ccc(C)cc2)s1	-1	0	-4	0	-1
Nc1c(-c2ccc(Cl)cc2)nnn1-c1ccccc1	-12	79*	·	·	67*
O=C(c1ccccc1F)N1CC(=O)N2[C@@H](CO)[C@@H](c3ccc(C#Cc4ccc(F)cc4)cc3)[C@@H]2C1	·	·	·	0	·
Cc1n[nH]c(=O)nc1N/N=C/c1ccco1	1	·	17	0	49*
CC(C)c1cn(CC[C@@H]2CC[C@@H](NS(=O)(=O)c3ccccc3)[C@H](CO)O2)nn1	·	-3	·	0	·
Cc1ccc(-c2cnn(-c3ccccc3)c2N)cc1	0	0	36	0	43*
Cc1cc(Cl)cc2sc(NC(=O)C3CC3)nc12	4	18	1	0	8
C[C@@H]1CN([C@H](C)CO)C(=O)c2cc(C#CC3CC3)cnc2O[C@H]1CN(C)C(=O)Nc1ccccc1	·	-6	·	-1	·

Assay outcomes from PubChem.
